Among the data in ChEMBL document CHEMBL1145022, “Hydantoin-substituted 4,6-dichloroindole-2-carboxylic acids as ligands with high affinity for the glycine binding site of the NMDA receptor” (J Med Chem, 2003) are logP, IA and inhibition values, retold here.

Each structure is given as a SMILES string. Active and inactive are the calls of the source. The rule behind the calls is not given here.

A short description of data set [1]: Partition coefficient (logP). To be noted: octanol/water. Format: physicochemical. A digest of the protocol:
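Potentiometric titration in n-octanol/water; each Log P value is the mean of at least three independent experiments.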

Data set [2] deals with T1, Sodium channel alpha subunits; brain (Types I, II, III) (Rattus norvegicus) (UniProt P04775+P04774+P08104). Nature of the data set: Affinity for sodium channel site 2 up to 10 uM; Inactive. Format: protein assay.
T1 sequence (P04775 whole entry, looked up, other chains not shown): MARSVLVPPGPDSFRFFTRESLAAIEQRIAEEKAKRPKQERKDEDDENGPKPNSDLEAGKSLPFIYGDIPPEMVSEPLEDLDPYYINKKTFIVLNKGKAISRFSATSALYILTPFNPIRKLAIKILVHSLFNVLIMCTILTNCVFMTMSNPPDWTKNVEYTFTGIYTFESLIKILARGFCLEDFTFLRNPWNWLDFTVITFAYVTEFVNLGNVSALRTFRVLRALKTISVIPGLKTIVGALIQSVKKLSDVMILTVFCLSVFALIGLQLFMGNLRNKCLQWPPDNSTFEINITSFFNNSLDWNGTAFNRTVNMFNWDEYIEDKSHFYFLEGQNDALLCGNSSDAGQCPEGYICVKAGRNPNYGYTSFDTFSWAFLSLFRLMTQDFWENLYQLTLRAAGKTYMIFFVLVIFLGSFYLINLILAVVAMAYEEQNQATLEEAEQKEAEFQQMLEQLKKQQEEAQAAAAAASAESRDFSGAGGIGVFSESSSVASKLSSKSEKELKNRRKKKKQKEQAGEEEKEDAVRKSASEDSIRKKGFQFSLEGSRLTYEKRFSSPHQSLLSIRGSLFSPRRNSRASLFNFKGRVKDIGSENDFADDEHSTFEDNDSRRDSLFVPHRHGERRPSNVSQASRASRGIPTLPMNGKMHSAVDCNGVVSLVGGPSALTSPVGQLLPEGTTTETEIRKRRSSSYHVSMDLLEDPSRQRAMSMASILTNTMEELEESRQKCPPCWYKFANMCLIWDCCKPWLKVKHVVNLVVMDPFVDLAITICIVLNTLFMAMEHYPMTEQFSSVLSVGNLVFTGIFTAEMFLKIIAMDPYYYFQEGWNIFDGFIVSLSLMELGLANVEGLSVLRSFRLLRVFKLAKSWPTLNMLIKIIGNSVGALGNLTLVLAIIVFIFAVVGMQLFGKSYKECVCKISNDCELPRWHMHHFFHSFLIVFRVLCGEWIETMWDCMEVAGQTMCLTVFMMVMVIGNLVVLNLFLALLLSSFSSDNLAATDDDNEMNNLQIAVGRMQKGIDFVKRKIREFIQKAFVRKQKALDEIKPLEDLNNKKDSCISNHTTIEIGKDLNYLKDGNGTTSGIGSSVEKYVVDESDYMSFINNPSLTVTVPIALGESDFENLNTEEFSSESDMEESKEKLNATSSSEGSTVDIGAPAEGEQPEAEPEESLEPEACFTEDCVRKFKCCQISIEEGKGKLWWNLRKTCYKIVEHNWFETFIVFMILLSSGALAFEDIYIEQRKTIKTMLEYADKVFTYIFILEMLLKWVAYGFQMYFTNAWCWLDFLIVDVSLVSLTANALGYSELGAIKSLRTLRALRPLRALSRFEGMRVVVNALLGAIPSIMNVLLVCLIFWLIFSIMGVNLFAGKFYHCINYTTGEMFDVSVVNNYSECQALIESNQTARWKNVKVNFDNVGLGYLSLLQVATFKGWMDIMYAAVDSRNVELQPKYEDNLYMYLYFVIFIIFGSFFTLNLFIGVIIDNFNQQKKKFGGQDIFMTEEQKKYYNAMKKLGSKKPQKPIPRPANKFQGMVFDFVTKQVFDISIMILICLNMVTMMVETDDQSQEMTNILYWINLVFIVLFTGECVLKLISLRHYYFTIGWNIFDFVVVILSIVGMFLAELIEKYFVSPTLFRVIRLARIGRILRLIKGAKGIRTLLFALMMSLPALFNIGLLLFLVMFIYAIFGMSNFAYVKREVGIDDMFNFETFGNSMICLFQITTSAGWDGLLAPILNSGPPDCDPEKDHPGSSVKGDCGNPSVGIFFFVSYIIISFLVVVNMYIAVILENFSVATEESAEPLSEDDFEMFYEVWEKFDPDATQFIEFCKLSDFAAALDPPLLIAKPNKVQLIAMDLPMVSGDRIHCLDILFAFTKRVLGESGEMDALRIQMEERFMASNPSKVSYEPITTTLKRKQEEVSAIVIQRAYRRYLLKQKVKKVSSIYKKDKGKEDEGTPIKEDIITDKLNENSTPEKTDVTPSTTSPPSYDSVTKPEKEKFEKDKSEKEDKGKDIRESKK
T1 sequence (P08104 whole entry, looked up, other chains not shown): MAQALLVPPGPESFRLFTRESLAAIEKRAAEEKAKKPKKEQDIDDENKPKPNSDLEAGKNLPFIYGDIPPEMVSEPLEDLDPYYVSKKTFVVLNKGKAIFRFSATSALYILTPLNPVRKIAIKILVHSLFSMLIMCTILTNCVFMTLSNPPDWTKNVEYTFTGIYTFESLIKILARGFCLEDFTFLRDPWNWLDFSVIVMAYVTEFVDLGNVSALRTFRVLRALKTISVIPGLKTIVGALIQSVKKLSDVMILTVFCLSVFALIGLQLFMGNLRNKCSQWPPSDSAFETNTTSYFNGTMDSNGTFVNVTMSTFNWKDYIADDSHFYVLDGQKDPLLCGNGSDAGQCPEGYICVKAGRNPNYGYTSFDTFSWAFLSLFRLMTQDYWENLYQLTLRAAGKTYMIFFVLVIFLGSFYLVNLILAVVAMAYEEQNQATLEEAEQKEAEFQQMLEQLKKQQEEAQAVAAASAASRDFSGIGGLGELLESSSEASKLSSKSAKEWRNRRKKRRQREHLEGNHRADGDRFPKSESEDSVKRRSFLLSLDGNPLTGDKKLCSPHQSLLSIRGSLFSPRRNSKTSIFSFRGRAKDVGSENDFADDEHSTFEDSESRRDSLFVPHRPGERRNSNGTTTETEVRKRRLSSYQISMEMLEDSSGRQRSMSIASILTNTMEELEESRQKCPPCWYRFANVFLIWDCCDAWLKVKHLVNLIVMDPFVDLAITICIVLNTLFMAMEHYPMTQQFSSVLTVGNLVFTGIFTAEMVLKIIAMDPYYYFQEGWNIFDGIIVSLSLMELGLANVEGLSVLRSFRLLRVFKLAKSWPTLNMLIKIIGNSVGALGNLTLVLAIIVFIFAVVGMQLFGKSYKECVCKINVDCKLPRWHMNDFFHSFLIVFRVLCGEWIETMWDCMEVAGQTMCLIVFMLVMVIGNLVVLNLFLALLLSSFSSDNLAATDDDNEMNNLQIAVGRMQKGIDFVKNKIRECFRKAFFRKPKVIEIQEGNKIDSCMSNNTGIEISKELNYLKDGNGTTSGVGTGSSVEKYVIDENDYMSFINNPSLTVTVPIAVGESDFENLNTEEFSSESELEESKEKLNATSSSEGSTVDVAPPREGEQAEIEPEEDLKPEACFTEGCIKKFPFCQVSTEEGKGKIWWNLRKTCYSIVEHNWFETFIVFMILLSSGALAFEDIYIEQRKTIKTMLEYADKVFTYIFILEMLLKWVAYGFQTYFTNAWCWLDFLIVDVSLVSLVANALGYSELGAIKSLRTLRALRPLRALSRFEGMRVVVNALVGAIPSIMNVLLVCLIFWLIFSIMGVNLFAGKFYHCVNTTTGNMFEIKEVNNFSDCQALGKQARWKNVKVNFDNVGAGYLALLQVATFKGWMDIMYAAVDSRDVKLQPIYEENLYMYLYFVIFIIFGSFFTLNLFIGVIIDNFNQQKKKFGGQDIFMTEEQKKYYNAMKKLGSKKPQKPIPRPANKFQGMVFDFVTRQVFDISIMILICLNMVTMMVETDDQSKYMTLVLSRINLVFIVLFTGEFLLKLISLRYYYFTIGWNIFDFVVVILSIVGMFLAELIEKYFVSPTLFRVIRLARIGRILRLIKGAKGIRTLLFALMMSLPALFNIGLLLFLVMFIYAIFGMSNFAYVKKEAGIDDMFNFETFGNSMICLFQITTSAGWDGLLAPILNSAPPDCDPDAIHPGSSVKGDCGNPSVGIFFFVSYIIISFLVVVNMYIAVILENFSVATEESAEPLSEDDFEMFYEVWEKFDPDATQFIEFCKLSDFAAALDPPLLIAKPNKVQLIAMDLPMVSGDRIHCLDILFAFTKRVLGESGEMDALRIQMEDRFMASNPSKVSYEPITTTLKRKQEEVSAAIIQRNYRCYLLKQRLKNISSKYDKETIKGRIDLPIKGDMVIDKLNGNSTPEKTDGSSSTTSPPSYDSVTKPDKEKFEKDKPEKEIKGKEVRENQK
Data set [3] concerns the target T1, Sodium channel alpha subunits; brain (Types I, II, III) (Rattus norvegicus). Description: Inhibition of [3H]batrachotoxin binding to rat brain sodium channels at 0.1 uM.
Data set [4] shares this target. Description: Inhibition of [3H]batrachotoxin binding to rat brain sodium channels at 10 uM.
For data set [5] the target is unchanged. Nature of the data set: Inhibition of [3H]batrachotoxin binding to rat brain sodium channels at 1 uM.

By logP is commonly meant the decadic logarithm of the partition coefficient of the neutral form, usually between octanol and water. A low value points to a more hydrophilic compound. For the compound `O=C(O)c1[nH]c2cc(Cl)cc(Cl)c2c1CN1CC(=O)N(c2ccccc2)C1=O`, the logP in data set [1] worked out at 2.16. For the same compound, in data set [2], the IA result is “inactive”.
With `O=C(O)c1[nH]c2cc(Cl)cc(Cl)c2c1CNS(=O)(=O)c1ccccc1`, the logP in data set [1] worked out at 3.1.
By inhibition is commonly meant the relative decrease from the control value, in per cent. Turning to `CC(C)C1C(=O)N(c2ccccc2)C(=O)N1Cc1c(C(=O)O)[nH]c2cc(Cl)cc(Cl)c12` (stereo not drawn), the inhibition was 11% in data set [3], 29% in data set [4] and 8% in data set [5].
Compound `O=C(NCc1c(C(=O)O)[nH]c2cc(Cl)cc(Cl)c12)Nc1ccccc1` returned a logP in data set [1] of 2.83.
In data set [1], `O=C(NCc1c(C(=O)O)[nH]c2cc(Cl)cc(Cl)c12)c1ccccc1` registered a logP of 2.36.
